Results: PubChem BioAssay AID588553 (Broad Institute, 2011)

Molecular target: Scavenger receptor class B member 1 (Mus musculus) (UniProt Q61009)
Assay: SR-BI-mediated DiI-HDL uptake inhibitors, dose response, ldlA[mSR-BI] CHO cells, powder samples, set 3 (AID 588553)
Details: DiI-HDL uptake fluorescence, 3 h
Outline: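 Assay system: ldlA[mSR-BI] CHO cells. Buffer or medium: F12 medium with BSA and HEPES. Probe or stimulus: DiI-labelled HDL, 10 µg/mL. Schedule: 3 h compound and DiI-HDL exposure at 37 °C. Detection: fluorescence, ex 550 nm, em 595 nm. Controls: DMSO neutral control, BLT-1 positive control.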

Chain of Scavenger receptor class B member 1 (Mus musculus) (Q61009 whole entry, looked up): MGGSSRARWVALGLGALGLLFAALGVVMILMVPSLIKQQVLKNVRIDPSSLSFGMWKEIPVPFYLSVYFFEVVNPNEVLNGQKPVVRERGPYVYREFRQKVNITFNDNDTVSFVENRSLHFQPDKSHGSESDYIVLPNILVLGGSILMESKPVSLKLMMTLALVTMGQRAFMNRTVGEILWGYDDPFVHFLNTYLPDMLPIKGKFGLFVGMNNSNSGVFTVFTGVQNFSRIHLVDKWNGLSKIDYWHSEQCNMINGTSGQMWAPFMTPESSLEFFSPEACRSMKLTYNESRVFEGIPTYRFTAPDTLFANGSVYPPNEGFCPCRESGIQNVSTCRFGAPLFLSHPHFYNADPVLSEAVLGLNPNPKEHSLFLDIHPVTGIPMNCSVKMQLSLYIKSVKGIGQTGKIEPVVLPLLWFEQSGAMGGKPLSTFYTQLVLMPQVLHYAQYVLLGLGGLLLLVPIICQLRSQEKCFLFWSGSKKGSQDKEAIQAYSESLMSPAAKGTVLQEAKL

Row | AC50 | Compound
1 | 225 nM | CC(C(=O)NC1CCCC1)N(C(=O)Cn1nnc(-c2ccc3c(c2)OC(F)(F)O3)n1)C1CCCCC1 (configuration not stated)
2 | 108 nM | CC(C(=O)NC1CCCC1)N(C(=O)Cn1nnc(-c2ccc(Cl)c(Cl)c2)n1)C1CCCCC1 (configuration not stated)
3 | 228 nM | COc1cc(OC)cc(C(=O)Nc2nc(-c3ccc4[nH]ccc4c3)cs2)c1
4 | 303 nM | O=C(CN(C(=O)Cn1nnc(-c2ccc(Cl)c(Cl)c2)n1)C1CCCCC1)NC1CCCC1
5 | < 15 nM | COCC(=O)N1CCc2cc(-c3csc(NC(=O)c4cc(OC)cc(OC)c4)n3)ccc21
6 | < 15 nM | CCNC(=O)N1CCc2cc(-c3csc(NC(=O)c4cc(OC)cc(OC)c4)n3)ccc21
7 | 17.4 nM | COc1cc(OC)cc(C(=O)Nc2nc(-c3ccc4c(c3)CCN4C(C)=O)cs2)c1
8 | 140 nM | CCC(=O)Nc1ccc(-c2csc(N)n2)cc1
9 | 44.1 nM | CCC(=O)N1CCc2cc(-c3csc(/N=C(/OC)c4cc(OC)cc(OC)c4)n3)ccc21
10 | < 15 nM | CCC(=O)N1CCc2cc(-c3csc(NC(=O)c4cc(OC)c(OC)c(OC)c4)n3)ccc21
11 | < 15 nM | COc1ccc(-c2nnn(CC(=O)N(CC(=O)NC3CCCC3)C3CCCCC3)n2)cc1OC
12 | 2010 nM | CCC(=O)Nc1ccc(-c2csc(NC(=O)c3ccco3)n2)cc1
13 | 113 nM | COc1cc(OC)cc(C(=O)Nc2nc(-c3ccc4c(c3)CCN4)cs2)c1
14 | 29.2 nM | CCC(=O)N1CCc2cc(-c3csc(NC(=O)c4cccc(OC(F)(F)F)c4)n3)ccc21
15 | 13900 nM | CC(C)(C)OC(=O)N1CCc2cc(-c3noc(NC(=O)c4ccco4)n3)ccc21
16 | 15.4 nM | COc1ccc(-c2cc(CC(=O)N(C3CCCCC3)C(C)C(=O)NC3CCCC3)no2)cc1OC (configuration not stated)

Row | AC50 | Compound
17 | 180 nM | CCC(=O)N1CCc2cc(-c3csc(N(C)C(=O)c4cc(OC)cc(OC)c4)n3)ccc21
18 | < 15 nM | COc1cc(OC)cc(C(=O)Nc2nc(-c3ccc4c(c3)CCN4C(=O)OC(C)(C)C)cs2)c1
19 | < 15 nM | COc1cc(OC)cc(C(=O)Nc2nc(-c3ccc4c(c3)CCN4C(=O)CN(C)C)cs2)c1
20 | 836 nM | CC(C(=O)NC1CCCC1)N(C(=O)Cn1nnc(-c2ccc3c(c2)OCO3)n1)C1CCOCC1 (configuration not stated)
21 | 89.5 nM | CCCN1CCc2cc(-c3csc(NC(=O)c4cc(OC)cc(OC)c4)n3)ccc21
22 | 141 nM | CCC(=O)N1CCc2cc(-c3csc(NC(=O)c4cc5cccnc5o4)n3)ccc21
23 | 17 nM | CC(C(=O)NC1CCCC1)N(C(=O)Cn1nnc(-c2ccc3c(c2)OCO3)n1)C1CCCCC1 (configuration not stated)
24 | 6280 nM | COc1ccc(-c2nc(CC(=O)N(C3CCCCC3)C(C)C(=O)NC3CCCC3)cs2)cc1OC (configuration not stated)
25 | 44.7 nM | CCC(=O)Nc1ccc(-c2csc(NC(=O)c3cccc(OC)c3)n2)cc1
26 | < 15 nM | O=C(CN(C(=O)Cn1nnc(-c2ccc3c(c2)OCO3)n1)C1CCCCC1)NC1CCCC1
27 | 58.7 nM | CCC(=O)N1CCc2cc(-c3csc(NC(=O)c4ccco4)n3)ccc21
28 | 65.3 nM | O=C(CN(C(=O)Cn1nnc(-c2ccc3c(c2)OC(F)(F)O3)n1)C1CCCCC1)NC1CCCC1
29 | < 15 nM | O=C(Nc1nc(-c2ccc3c(c2)CCN3)cs1)c1ccco1
30 | 52.9 nM | CCC(=O)N1CCc2cc(-c3csc(NC(=O)c4cc(OC)cc(OC)c4)n3)ccc21
31 | 26.9 nM | COC(=O)N1CCc2cc(-c3csc(NC(=O)c4cc(OC)cc(OC)c4)n3)ccc21
32 | < 15 nM | CCCCCCC1CCC/C1=N\NC(N)=S (configuration not stated)
